Screens (PubChem)
Hits are enriched below; roughly 1.4% of the tested compounds scored in any of these assays.
IDE act = IDE (human) activation, cell-based; activation, % at 5.96 µM; HEK cells, FAbeta-B cleavage, fluorescence polarization; 0% vehicle, 100% cell-free pure enzyme wells; AID 493087; P14735; hit rate 0.073% among 340,000;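 active = activation above the mean of all tested compounds plus 3 SD, set per screening campaign, cut at about 17% in these data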
TPT1 inhibitor = blocks Candida albicans tRNA 2'-phosphotransferase | recombinant caTPT1, FP RNA substrate dephosphorylation | inhibition, % at 5 µM | hit rate 0.81% among 300,000 | AID 1962;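 active = inhibition above the mean of all tested compounds plus 3 SD, set per screening campaign, cut at about 24% in these data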
HNF4A DNA FP = change in binding of human HNF4 alpha to DNA; HNF4a-FITC DNA binding, fluorescence polarization, 1 h; activity change, % at 10 µM; hit rate 0.3% among 360,000; AID 1224865; in the data active = activity change above about 30%, passing the limit was not always enough
Target sequence (P41235 whole entry, looked up): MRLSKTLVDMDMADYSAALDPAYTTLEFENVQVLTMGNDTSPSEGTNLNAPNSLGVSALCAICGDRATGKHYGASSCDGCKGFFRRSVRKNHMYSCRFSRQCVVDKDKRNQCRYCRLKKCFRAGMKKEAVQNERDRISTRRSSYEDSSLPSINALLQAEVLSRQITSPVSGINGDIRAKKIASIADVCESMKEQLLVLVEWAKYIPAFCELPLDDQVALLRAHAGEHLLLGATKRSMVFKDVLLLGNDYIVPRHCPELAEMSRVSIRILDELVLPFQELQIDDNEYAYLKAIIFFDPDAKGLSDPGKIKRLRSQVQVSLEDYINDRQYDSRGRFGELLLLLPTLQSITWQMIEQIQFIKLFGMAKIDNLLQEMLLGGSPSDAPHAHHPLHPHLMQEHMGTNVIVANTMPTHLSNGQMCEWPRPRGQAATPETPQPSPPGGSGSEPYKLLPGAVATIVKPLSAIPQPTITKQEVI
IDE cell inh = inhibitors of human insulin-degrading enzyme in cells. inhibition, % at 5.59 µM. HEK cells, FAbetaB cleavage, fluorescence polarization. P14735. hit rate 0.41% among 320,000. AID 434962;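 active = percent inhibition above the average of all tested compounds plus 3 SD, set per screening campaign, cut at about 16% in these data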;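 also: IDE supplied by intact live HEK cells; FP after avidin binding of uncleaved biotin substrate so inhibition keeps polarization high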
CSN deneddyl inh = blocks human CSN-mediated cullin deneddylation | Q92905 | Purified CSN, SCF-Nedd8-OG deneddylation, fluorescence polarization | AID 651999 | hit rate 0.38% among 360,000 | inhibition, % at 12.5 µM;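 active = pattern-corrected inhibition above about 35%, with an unprinted fluorescence ratio check between 0.5 and 1.5, limit read from the data, passing the limit was not always enough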
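Assay system: purified human Csn5 enzyme expressed in HEK293T cells; measure: % inhibition; also added: SCFSkp2-Nedd8OG substrate at 10 nM final; technique: fluorescence polarization; times: reaction 90 min, room temperature; medium: Tris buffer pH 7.5, NaCl, DTT, Tween-20, trehalose, ovalbumin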
TPT1 inh confirm = TPT1 (C. albicans) inhibition, confirmation; shares compounds with TPT1 inhibitor; recombinant caTPT1, fluorescence polarization, RNase T1 coupled; inhibition, % at 5 µM; hit rate 74% among 2,400; AID 2149;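 active = inhibition above the primary screen limit, the mean inhibition of all tested compounds plus 3 SD, cut at about 25% in these data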
RNase T1 inh = counter-screen for TPT1 inhibitors: inhibitors of Aspergillus oryzae RNase T1 | shares compounds with TPT1 inhibitor | RNase T1 cleavage, fluorescence polarization, 1536-well | inhibition, % at 5 µM | hit rate 83% among 2,400 | AID 2153;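 active = inhibition above the solvent-only control well mean plus 3 SD, limit set per screening run, cut at about 23% in these data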;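 also: inhibitors block cleavage so intact labeled substrate keeps polarization high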
Target sequence (P00651 whole entry, looked up): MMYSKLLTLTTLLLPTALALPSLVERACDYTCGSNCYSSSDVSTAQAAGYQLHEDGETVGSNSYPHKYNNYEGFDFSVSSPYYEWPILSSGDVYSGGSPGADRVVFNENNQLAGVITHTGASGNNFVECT
A number is an active result; 0 = inactive; - = no result shown.

SMILES	IDE act	TPT1 inhibitor	HNF4A DNA FP	IDE cell inh	CSN deneddyl inh	TPT1 inh confirm	RNase T1 inh
COc1ccc(C2=Nc3ccccc3N(C(=O)c3ccc(C(F)(F)F)cc3)C2C(=O)NCc2ccccc2)cc1 (stereo not drawn)	-	-	0	-	0	-	-
CCN1C(=O)C2(C(C#N)=C(N)Oc3cc(C)oc(=O)c32)c2ccccc21 (stereo not drawn)	0	0	0	0	0	-	-
O=C(CSc1nnc(SCc2ccccc2)s1)N/N=C/c1c[nH]c2ccccc12	0	-	0	-	0	-	-
Cc1ccc(C)c(S(=O)(=O)N2CCN(C(=O)c3cccnc3)CC2)c1	0	0	0	0	0	-	-
N=c1oc2cc(O)ccc2cc1C(=O)Nc1nc2ccccc2s1	0	65	0	0	0	70	75
C#CCSc1nc2[nH]ncc2c(=O)[nH]1	0	33	0	0	0	0	0
O=C(Nc1ccc(S(=O)(=O)Nc2nccs2)cc1)c1cnc(Cl)c(Cl)c1	0	33	0	0	0	31	48
COC(=O)CCCCC1SCC2NC(=O)NC21 (stereo not drawn)	0	0	0	0	0	-	-
O=C(C1=NN[C@@H]2C(=O)N(c3cccc(C(F)(F)F)c3)C(=O)[C@H]12)c1cnccn1	0	0	0	0	0	-	-
O=C(Cc1ccc(NS(=O)(=O)c2ccc(F)cc2)cc1)NCc1cccnc1	0	0	0	0	0	-	-
CCO/C=C1/C(=O)N(c2ccc(OC)cc2)C(=O)c2ccccc21	0	0	0	0	0	-	-
Cc1ccc(C)c(C(Nc2ccccc2)c2ccc3ccc(C)nc3c2O)c1 (stereo not drawn)	-	-	0	-	0	-	-
Cc1cc(NC2C3CC4CC(C3)CC2C4)n2ncnc2n1 (stereo not drawn)	0	101	0	0	0	0	0
Cn1c2c(c(=O)n(C)c1=O)C(C(F)(F)F)(C(F)(F)F)N=C(c1ccccc1Cl)N2	0	0	0	0	0	-	-
Nc1c(C(=O)c2ccccc2)sc2nsc(SCCN3CCCC3)c12	0	48	38	0	0	47	56
COc1ccccc1OCC(=O)Nc1ccc(-c2nnc(-c3ccco3)o2)cc1	0	0	0	0	0	-	-
Cc1ccc(S(=O)(=O)c2c(N)n(Cc3ccco3)c3nc4ccccc4nc23)cc1	0	27	0	0	0	0	29
O=C(c1ccco1)N1CCN(C(=O)c2cccc3c2C(=O)N(C2CCCCC2)C3)CC1	0	27	0	0	0	0	26
COc1cccc(CNC(=O)[C@@H]2CCCN2C(=O)OC(C)(C)C)c1	-	-	0	-	0	-	-
CC(C)CC1C(C#N)=C(N)SC(N)=C1C#N	0	70	0	0	0	87	95
O=C(O)CCN1C(=O)/C(=C/c2ccc(-c3nc4ccccc4s3)o2)SC1=S	0	31	60	0	0	46	66
O=C(CSc1nc2c([nH]c3ccccc32)c(=O)n1-c1ccccc1)N1CCOCC1	0	0	0	0	0	-	-
CCOc1ccccc1C1C(C#N)=C(N)SC(N)=C1C#N	0	82	0	0	0	56	67
Cc1cccc(C(=O)NCC(c2cccs2)N2CCOCC2)c1 (stereo not drawn)	0	0	0	0	0	-	-
COc1ccc2cc(C(=O)N/N=C/c3sc4ccccc4c3O)ccc2c1	0	136	0	0	0	135	126
SMILES	IDE act	TPT1 inhibitor	HNF4A DNA FP	IDE cell inh	CSN deneddyl inh	TPT1 inh confirm	RNase T1 inh
CNC[C@@H]1OCc2ccccc2-c2ccccc2C(=O)N([C@H](C)CO)C[C@@H]1C	-	-	0	-	0	-	-
O=C1/C(=C/c2ccc3c(c2)OCO3)Oc2cc(OCC(=O)N3CCC[C@H]3C(=O)O)ccc21	0	0	0	0	0	-	-
COC(=O)[C@@]12C[C@@H](CC(=O)NCc3cccc(C(F)(F)F)c3)C(=O)N(Cc3ccc4c(c3)OCO4)C1=CCC(C)(C)C2	-	-	0	-	0	-	-
CCC(Oc1ccccc1)C(=O)Nc1ccc(-c2nnc(-c3ccco3)o2)cc1 (stereo not drawn)	0	71	0	0	0	0	0
CN1C(=O)/C(=C/c2ccc(O)c([N+](=O)[O-])c2)N(C)C1=S	0	0	0	0	0	-	-
Cc1cc(N2C(=O)C(O)=C(C(=O)c3cc4ccccc4o3)C2c2cccc(Br)c2)no1 (stereo not drawn)	0	31	0	0	0	0	25
CC(C)(C)NC(=O)C1C(c2ccccc2)=Nc2ccccc2N1C(=O)c1ccc(C(F)(F)F)cc1 (stereo not drawn)	-	-	0	-	0	-	-
Nc1c(C(=O)c2ccc(Cl)cc2)sc2nsc(SCCN3CCOCC3)c12	0	41	0	0	38	57	69
O=c1oc2ccccc2nc1/C=C(O)/C=C\c1ccccc1	0	27	0	0	0	0	28
CC(C)N1CC2=C(OC(N)=C(C#N)C2c2cccnc2)/C(=C/c2cccnc2)C1 (stereo not drawn)	0	0	0	0	0	-	-
CC(C)(C)OC(=O)NCc1ccc(NC(=O)c2nc[nH]c2C(=O)NCCCCNC(=O)c2[nH]cnc2C(=O)Nc2ccc(CNC(=O)OC(C)(C)C)cc2)cc1	0	-	0	0	0	-	-
N#CC1=C(N)OC2=C(CC/C2=C\c2ccc(F)cc2)C1c1ccc(F)cc1 (stereo not drawn)	-	103	-	0	-	95	102
C(=C\c1ccccc1)/CN1CCN(C(c2ccccc2)c2nnnn2C2CCCCC2)CC1 (stereo not drawn)	-	-	0	-	0	-	-
CCOc1cc(-c2cc(-c3ccc(N)cc3)nc(N)c2C#N)ccc1O	0	0	0	0	0	-	-
CCn1nc(C(=O)Nc2ccc(S(=O)(=O)Nc3nccs3)cc2)c2ccccc2c1=O	0	31	0	0	0	54	71
N#Cc1c(Sc2ncc(C(F)(F)F)cc2Cl)nsc1C/C=N\OCc1ccccc1Br	0	55	0	0	0	35	37
Nc1ccc2ccccc2c1[N+](=O)[O-]	0	-	0	-	0	-	-
O=C(N/N=C/c1ccccc1)c1cccc2ccccc12	0	0	0	0	0	-	-
CCOC(=O)c1cc2nc(Nc3ccc(OC)cc3)sc2s1	0	39	0	0	0	27	40
Cc1ccc(N2C(=O)C3C(C(=O)c4ccccc4)=NN(c4ccccc4)C3C2=O)cc1 (stereo not drawn)	0	29	0	0	0	37	51
O=[N+]([O-])c1ccc(S(=O)(=O)Nc2ccccn2)cc1	0	0	0	0	0	-	-
Cn1cc([C@]2(O)C(=O)Nc3ccc(OC(F)(F)F)cc32)c2ccccc21	-	-	0	-	0	-	-
CCc1ccc(/C=C2\Oc3c(ccc(O)c3CN3CCN(C)CC3)C2=O)cc1	0	26	0	0	0	28	38
O=Cc1ccc(-c2nc3ccccc3s2)o1	0	0	0	0	0	-	-
N#Cc1c(-c2ccco2)cc(-c2ccccn2)nc1N	0	28	0	0	0	0	0
CCCOC(=O)C1=C(C)NC2=C(C(=O)C(C(=O)OC)C(C)C2)C1c1ccc(N(CC)CC)cc1 (stereo not drawn)	0	0	0	0	0	-	-
CN=C1S/C(=C\c2ccc(N3CCCC3)c(F)c2)C(=O)N1C	0	30	0	0	0	52	66
COc1cc(/C=C/C(=O)c2ccc(NS(=O)(=O)c3ccc(C)cc3)cc2)ccc1OC(F)F	0	0	0	0	0	-	-
Cc1cccc(C)c1Nc1c(-c2ccc(N3CCOCC3)cc2)nc2ncccn12	0	30	0	0	0	34	41
